Test results from ChEMBL document CHEMBL3352689 (J Med Chem, 2014).
Converted amounts (≈) assume the structure as drawn.

Experiments:
[1] = target: Disintegrin and metalloproteinase domain-containing protein 17 (Homo sapiens, UniProt P78536); assay: Inhibition of human recombinant TACE using Cy3-PLAQAV(Cy5Q-L-2,3-diaminopropionic acid)-RSSSRNH2 as substrate after 40 mins by spectrofluorimetry
[2] = Solubility of the compound in Britton-Robinson buffer at pH 7; type: physicochemical
[3] = target: 72 kDa type IV collagenase (Homo sapiens, UniProt P08253); assay: Inhibition of human recombinant MMP2 using Cy3-PLGLK(Cy5Q)AR-NH2 as substrate after 40 mins by spectrofluorimetry
Rattus norvegicus = assay: Intrinsic clearance in iv dosed rat; type: ADME, organism-based; conditions: in vivo
Stromelysin-1 = Stromelysin-1 (Homo sapiens, UniProt P08254); assay: Inhibition of human recombinant MMP3 using Cy3-PLGLK(Cy5Q)AR-NH2 as substrate after 40 mins by spectrofluorimetry
Procedure, shortened: (§1)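 Human recombinant pro-enzymes were activated with 1 mM APMA at 37 °C, for 2 h (MMP-1) or 18 h (MMP-3). Reactions were stopped with EDTA and read at […] nm. Activity was scaled to no-inhibitor and EDTA controls, and IC50 obtained by iterative fitting.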

[4] = target: Voltage-gated inwardly rectifying potassium channel KCNH2 (Homo sapiens, UniProt Q12809); assay: Inhibition of human ERG
Matrilysin = target: T1, Matrilysin (Homo sapiens, UniProt P09237); assay: Inhibition of human recombinant MMP7 using Cy3-PLGLK(Cy5Q)AR-NH2 as substrate after 40 mins by spectrofluorimetry
T1 sequence (P09237 whole entry): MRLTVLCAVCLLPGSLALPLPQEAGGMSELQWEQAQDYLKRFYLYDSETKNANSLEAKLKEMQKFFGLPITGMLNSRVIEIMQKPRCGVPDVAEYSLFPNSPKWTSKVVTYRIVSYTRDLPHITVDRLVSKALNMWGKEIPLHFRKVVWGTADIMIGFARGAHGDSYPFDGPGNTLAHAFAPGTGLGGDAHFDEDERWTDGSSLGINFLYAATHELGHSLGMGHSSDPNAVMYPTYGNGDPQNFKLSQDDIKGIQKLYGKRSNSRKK

[5] = Apparent permeability in human Caco2 cells; type: ADME, cell-based; conditions: Caco-2
Liver microsome = assay: Metabolic stability in rat liver microsomes; type: ADME
Procedure, shortened: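 The free acid was incubated with hepatic microsomes of each species. Stability is reported as clearance in μL/min/mg microsomal protein.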

[6] = target: Matrix metalloproteinase-14 (Homo sapiens, UniProt P50281); assay: Inhibition of human recombinant GST-tagged MMP14 using Cy3-PLGLK(Cy5Q)AR-NH2 as substrate after 40 mins by spectrofluorimetry
[7] = target: Matrix metalloproteinase-9 (Homo sapiens, UniProt P14780); assay: Inhibition of human recombinant MMP9 using Cy3-PLGLK(Cy5Q)AR-NH2 as substrate after 40 mins by spectrofluorimetry
Stromelysin-2 = Stromelysin-2 (Homo sapiens, UniProt P09238); assay: Inhibition of human recombinant MMP10 using Cy3-PLGLK(Cy5Q)AR-NH2 as substrate after 40 mins by spectrofluorimetry
[8] = Inhibition of cytochrome P450 (unknown origin); type: ADME; conditions: human
Collagenase 3 = Collagenase 3 (Homo sapiens, UniProt P45452); assay: Inhibition of human recombinant MMP13 using Cy3-PLGLK(Cy5Q)AR-NH2 as substrate after 40 mins by spectrofluorimetry
Interstitial collagenase = target: T2, Interstitial collagenase (Homo sapiens, UniProt P03956); assay: Inhibition of human recombinant MMP1 using Cy3-PLGLK(Cy5Q)AR-NH2 as substrate after 40 mins by spectrofluorimetry; procedure, shortened: as §1
T2 sequence (P03956 whole entry): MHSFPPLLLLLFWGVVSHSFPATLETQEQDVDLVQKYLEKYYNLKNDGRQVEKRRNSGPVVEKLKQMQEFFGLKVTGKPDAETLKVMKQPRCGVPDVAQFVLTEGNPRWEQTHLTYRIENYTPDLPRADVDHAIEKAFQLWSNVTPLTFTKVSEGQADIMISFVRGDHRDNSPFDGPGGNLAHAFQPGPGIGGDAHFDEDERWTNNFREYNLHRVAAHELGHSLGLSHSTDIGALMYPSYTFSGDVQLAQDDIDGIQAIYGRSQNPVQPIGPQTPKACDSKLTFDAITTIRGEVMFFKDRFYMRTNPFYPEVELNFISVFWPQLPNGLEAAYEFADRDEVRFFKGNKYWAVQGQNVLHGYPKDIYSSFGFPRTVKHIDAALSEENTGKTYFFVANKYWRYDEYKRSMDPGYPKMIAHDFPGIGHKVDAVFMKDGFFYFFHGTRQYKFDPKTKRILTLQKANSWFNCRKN

[9] = Solubility of the compound in water; type: physicochemical; conditions: buffer
Neutrophil collagenase = Neutrophil collagenase (Homo sapiens, UniProt P22894); assay: Inhibition of human recombinant MMP8 using Cy3-PLGLK(Cy5Q)AR-NH2 as substrate after 40 mins by spectrofluorimetry
Chain of Neutrophil collagenase (P22894 whole entry): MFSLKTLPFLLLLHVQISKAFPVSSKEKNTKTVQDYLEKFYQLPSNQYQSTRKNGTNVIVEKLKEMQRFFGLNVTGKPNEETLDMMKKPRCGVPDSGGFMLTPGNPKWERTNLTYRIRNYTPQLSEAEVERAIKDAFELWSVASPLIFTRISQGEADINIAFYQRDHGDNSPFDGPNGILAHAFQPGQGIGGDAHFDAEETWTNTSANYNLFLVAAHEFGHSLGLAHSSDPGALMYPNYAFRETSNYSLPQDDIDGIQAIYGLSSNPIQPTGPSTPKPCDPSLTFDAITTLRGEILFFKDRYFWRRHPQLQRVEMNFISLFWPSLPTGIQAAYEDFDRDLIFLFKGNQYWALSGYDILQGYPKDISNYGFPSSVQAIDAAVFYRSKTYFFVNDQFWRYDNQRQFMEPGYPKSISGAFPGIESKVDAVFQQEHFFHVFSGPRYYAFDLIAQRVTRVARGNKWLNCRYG

Chain of Stromelysin-2 (P09238 whole entry): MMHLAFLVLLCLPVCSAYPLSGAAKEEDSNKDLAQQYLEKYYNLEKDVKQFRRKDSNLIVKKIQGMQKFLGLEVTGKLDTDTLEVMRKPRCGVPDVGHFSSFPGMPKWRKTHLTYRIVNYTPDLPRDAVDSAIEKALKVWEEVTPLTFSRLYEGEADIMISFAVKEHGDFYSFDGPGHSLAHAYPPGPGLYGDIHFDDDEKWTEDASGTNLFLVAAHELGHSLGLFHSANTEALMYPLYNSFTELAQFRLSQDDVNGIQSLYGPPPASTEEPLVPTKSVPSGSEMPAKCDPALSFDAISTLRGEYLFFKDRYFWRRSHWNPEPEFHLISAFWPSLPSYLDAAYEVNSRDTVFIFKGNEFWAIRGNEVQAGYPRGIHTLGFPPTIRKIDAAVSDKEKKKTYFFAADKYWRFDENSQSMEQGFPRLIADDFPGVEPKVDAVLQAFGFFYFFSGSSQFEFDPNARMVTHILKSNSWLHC
Chain of Voltage-gated inwardly rectifying potassium channel KCNH2 (Q12809 whole entry): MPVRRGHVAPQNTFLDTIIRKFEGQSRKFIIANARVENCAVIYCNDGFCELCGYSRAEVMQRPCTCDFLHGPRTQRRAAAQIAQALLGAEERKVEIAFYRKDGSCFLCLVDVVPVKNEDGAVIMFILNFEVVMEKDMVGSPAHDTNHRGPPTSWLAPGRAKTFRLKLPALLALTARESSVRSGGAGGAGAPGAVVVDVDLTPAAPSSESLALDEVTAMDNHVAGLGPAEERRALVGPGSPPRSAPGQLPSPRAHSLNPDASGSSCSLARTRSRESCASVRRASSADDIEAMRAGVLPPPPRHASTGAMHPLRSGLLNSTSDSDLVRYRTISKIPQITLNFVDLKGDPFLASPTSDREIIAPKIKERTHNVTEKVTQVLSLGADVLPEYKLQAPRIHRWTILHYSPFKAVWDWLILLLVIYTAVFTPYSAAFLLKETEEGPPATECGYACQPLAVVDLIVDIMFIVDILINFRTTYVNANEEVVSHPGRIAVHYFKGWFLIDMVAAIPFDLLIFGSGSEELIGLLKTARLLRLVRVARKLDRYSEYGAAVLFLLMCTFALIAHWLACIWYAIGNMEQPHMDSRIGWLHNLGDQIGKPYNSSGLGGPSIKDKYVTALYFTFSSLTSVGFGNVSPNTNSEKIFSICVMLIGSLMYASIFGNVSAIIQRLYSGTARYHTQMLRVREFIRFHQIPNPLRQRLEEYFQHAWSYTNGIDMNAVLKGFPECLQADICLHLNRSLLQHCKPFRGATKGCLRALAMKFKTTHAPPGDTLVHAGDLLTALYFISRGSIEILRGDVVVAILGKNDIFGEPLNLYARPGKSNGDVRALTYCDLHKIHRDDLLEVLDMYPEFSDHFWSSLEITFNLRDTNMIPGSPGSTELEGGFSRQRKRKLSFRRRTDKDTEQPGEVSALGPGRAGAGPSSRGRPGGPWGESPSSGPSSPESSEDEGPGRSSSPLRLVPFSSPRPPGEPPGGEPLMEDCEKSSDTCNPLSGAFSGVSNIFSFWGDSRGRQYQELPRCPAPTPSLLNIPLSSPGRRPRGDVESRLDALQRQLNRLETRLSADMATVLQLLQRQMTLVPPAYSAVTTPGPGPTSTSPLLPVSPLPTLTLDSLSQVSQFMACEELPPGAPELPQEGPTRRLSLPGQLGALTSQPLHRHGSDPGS
Chain of Stromelysin-1 (P08254 whole entry): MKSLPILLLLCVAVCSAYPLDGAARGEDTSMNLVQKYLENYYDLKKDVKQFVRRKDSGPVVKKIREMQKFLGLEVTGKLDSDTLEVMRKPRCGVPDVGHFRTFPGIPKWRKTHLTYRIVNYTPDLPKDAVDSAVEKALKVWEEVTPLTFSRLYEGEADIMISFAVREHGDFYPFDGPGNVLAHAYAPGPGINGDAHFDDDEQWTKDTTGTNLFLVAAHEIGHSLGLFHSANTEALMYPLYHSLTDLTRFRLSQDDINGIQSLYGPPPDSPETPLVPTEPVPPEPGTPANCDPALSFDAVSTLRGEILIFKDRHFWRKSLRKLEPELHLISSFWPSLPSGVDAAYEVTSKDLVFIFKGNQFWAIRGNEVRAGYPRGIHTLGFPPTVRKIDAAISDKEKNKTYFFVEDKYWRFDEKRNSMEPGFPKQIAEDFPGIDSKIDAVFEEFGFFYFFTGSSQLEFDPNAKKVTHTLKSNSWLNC
Chain of 72 kDa type IV collagenase (P08253 whole entry): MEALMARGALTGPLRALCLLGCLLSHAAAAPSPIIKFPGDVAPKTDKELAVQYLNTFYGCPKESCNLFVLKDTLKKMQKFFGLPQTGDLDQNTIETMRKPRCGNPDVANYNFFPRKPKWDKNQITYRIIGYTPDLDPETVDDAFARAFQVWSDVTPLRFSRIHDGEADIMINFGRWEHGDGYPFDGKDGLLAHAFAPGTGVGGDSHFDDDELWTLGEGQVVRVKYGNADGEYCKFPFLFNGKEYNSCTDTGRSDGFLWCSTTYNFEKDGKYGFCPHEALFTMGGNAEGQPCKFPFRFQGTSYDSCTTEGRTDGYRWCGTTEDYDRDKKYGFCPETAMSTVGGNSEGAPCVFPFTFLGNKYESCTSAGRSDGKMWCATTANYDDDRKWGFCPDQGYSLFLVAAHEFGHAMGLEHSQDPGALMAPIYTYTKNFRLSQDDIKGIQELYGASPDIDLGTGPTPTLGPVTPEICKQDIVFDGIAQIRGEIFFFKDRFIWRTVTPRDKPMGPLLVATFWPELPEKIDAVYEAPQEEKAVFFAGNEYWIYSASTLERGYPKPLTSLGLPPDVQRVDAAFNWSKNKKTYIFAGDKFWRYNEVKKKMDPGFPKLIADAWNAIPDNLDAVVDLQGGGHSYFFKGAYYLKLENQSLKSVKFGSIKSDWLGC
Chain of Disintegrin and metalloproteinase domain-containing protein 17 (P78536 whole entry, the tested form may be a part): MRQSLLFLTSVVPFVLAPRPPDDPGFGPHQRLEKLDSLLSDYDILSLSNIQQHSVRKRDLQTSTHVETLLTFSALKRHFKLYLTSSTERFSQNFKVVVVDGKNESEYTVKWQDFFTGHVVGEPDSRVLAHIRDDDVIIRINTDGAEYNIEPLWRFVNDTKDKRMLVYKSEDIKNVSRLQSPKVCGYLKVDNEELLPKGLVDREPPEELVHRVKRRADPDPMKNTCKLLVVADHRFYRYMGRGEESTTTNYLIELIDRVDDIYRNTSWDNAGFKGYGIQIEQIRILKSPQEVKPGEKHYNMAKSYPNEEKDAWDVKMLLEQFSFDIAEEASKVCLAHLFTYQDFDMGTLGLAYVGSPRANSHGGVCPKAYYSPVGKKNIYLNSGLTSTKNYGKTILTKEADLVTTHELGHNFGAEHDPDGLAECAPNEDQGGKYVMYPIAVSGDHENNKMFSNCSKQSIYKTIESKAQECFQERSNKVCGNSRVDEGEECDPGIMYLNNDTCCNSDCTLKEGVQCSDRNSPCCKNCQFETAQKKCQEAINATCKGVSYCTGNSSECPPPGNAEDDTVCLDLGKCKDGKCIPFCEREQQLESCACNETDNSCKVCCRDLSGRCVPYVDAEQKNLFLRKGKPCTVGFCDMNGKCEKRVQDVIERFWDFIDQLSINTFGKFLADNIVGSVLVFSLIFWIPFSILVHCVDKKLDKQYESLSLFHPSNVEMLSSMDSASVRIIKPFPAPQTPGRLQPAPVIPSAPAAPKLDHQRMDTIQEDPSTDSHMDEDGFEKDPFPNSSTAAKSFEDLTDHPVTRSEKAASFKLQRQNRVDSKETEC
Chain of Matrix metalloproteinase-9 (P14780 whole entry): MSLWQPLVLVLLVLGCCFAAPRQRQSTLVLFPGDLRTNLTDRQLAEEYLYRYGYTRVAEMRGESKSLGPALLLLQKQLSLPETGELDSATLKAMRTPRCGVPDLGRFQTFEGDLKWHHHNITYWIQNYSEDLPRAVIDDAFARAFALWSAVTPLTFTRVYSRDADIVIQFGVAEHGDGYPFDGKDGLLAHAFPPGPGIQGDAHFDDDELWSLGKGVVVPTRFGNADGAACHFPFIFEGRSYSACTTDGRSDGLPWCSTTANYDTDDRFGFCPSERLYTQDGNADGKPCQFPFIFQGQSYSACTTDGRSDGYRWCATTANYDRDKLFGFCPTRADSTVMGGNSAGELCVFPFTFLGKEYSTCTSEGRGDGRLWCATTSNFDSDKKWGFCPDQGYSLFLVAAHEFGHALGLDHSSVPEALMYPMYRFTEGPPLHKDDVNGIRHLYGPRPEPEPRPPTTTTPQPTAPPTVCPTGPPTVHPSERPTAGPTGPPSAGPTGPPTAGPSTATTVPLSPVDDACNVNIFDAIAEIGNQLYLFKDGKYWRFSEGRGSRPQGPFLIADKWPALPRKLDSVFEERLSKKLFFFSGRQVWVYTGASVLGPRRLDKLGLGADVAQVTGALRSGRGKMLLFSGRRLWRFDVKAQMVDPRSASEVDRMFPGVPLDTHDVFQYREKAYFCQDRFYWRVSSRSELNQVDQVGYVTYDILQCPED

With `COc1cccc(CNC(=O)c2nc3ccc(F)c(OCCc4ccc(C(=O)O)cc4)c3c(=O)[nH]2)c1` the IC50 [1] was over 10 µM, the solubility [2] was 0.7 µg/mL (≈ 1.42 µM) and the IC50 [3] was 5.3 µM. For the same molecule, the CL (Rattus norvegicus) was 28.3 mL/min/kg, the IC50 (Stromelysin-1) was 4 µM and the “inhibition (INH)” value [4] was “Not Active”. The IC50 (Matrilysin) was over 10 µM, the Papp [5] was 4.77 ×10⁻⁶ cm/s and the Microsomal clearance (Liver microsome) was 70 µL/min/mg. For the same molecule, the IC50 [6] was over 10 µM, the IC50 [7] was over 10 µM and the IC50 (Stromelysin-2) was 0.16 µM. The “inhibition (INH)” value [8] was “Not Active”, the IC50 (Collagenase 3) was 3.9 pM and the IC50 (Interstitial collagenase) was over 10 µM. The solubility [9] was “Insoluble” and the IC50 (Neutrophil collagenase) was 0.72 µM.
